≈ marks a conversion by molar mass, not a printed value. Calls of active or inactive are those of the source. The rule behind the calls is not given here.
Assays:
Pseudomonas aeruginosa [1] = experiment: Antibacterial activity against Pseudomonas aeruginosa MTCCB 741 after 18-20 hrs by broth dilution method; format: functional
Method in brief: (§1)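 MIC was found by microbroth dilution in Mueller-Hinton broth with serial two-fold compound dilutions. The inoculum came from a 4–6 h broth culture adjusted to 0.5 McFarland, then diluted in broth to a final 3 × 10⁶ cfu/ml.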

Aspergillus niger [2] = experiment: Antifungal activity against Aspergillus niger ITCC 5405 by percentage spore germination inhibition method; format: functional
Method in brief: (§2)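 Compound serially double-diluted in culture medium in 96-well plates, triplicate wells per concentration. Each well inoculated with spore suspension of about 100 ± 5 spores and incubated at 37 °C for 16 h. Germinated and non-germinated spores counted by inverted microscope. MIC90 is the lowest concentration giving >90% inhibition of spore germination.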

[3] = test system: Staphylococcus epidermidis; experiment: Antibacterial activity against Staphylococcus epidermidis MTCCB 1824 at 30 ug/disc after 48 hrs by disc diffusion method; format: functional; conditions: for zone of inhibition at 30 µg/disc: read-out: IZ
Method in brief: (§3)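 Compound-impregnated discs were placed on agar plates pre-inoculated with the bacterial strain and incubated at 37 °C. Zones of inhibition around the discs were read at 48 h. Gentamicin served as the standard control, alongside a solvent-only (DMSO) disc.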

Aspergillus niger [4] = experiment: Antifungal activity against Aspergillus niger ITCC 5405 by micro-broth dilution method; format: functional
[5] = test system: Staphylococcus epidermidis; experiment: Antibacterial activity against Staphylococcus epidermidis MTCCB 1824 after 18-20 hrs by broth dilution method; format: functional; method in brief: as §1
Pseudomonas aeruginosa [6] = experiment: Antibacterial activity against Pseudomonas aeruginosa MTCCB 741 at 30 ug/disc after 48 hrs by disc diffusion method; format: functional; conditions: for zone of inhibition at 30 µg/disc: read-out: IZ; method in brief: as §3
HeLa = experiment: Cytotoxicity against Hela cells at 30 ug after 48 hrs by MTT assay relative to gentamicin; format: functional, Homo sapiens
Method in brief: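 HeLa cells were grown in DMEM with 10% heat-inactivated FBS and penicillin-streptomycin at 37 °C, 5% CO₂, seeded at 8 × 10³ cells/well and allowed 16 h to adhere. They were exposed to compound in serum-free DMEM for 4 h, then kept 48 h in growth medium. MTT was added for 2 h, formazan was dissolved in isopropanol/0.06 M HCl/0.5% SDS, and A540 was read. Viability is % of untreated cells, with gentamicin as comparator.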

Escherichia coli [7] = experiment: Antibacterial activity against Escherichia coli MTCCB 1652 after 18-20 hrs by broth dilution method; format: functional; method in brief: as §1
Aspergillus flavus [8] = experiment: Antifungal activity against Aspergillus flavus ITCC 5192 by micro-broth dilution method; format: functional
Staphylococcus aureus [9] = experiment: Antibacterial activity against Staphylococcus aureus MTCCB 737 at 30 ug/disc after 48 hrs by disc diffusion method; format: functional; conditions: for zone of inhibition at 30 µg/disc: read-out: IZ; method in brief: as §3
Aspergillus flavus [10] = experiment: Antifungal activity against Aspergillus flavus ITCC 5192 by percentage spore germination inhibition method; format: functional; method in brief: as §2
Aspergillus niger [11] = experiment: Antifungal activity against Aspergillus niger ITCC 5405 by disc diffusion method; format: functional
Method in brief: (§4)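 Agar plates inoculated with Aspergillus spores; sterile 5.0 mm filter-paper discs loaded with test compound over a range of 750–1.46 (unit as printed unclear) and placed on the surface. Incubated at 37 °C; zones read at 24, 48 and 96 h. MIC was taken as the lowest concentration giving an inhibition zone of at least 6.0 mm diameter.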

Aspergillus fumigatus [12] = experiment: Antifungal activity against Aspergillus fumigatus ITCC 4517 by disc diffusion method; format: functional; method in brief: as §4
Staphylococcus aureus [13] = experiment: Antibacterial activity against Staphylococcus aureus MTCCB 737 after 18-20 hrs by broth dilution method; format: functional; method in brief: as §1
Aspergillus fumigatus [14] = experiment: Antifungal activity against Aspergillus fumigatus ITCC 4517 by micro-broth dilution method; format: functional
Aspergillus fumigatus [15] = experiment: Antifungal activity against Aspergillus fumigatus ITCC 4517 by percentage spore germination inhibition method; format: functional; method in brief: as §2
Escherichia coli [16] = experiment: Antibacterial activity against Escherichia coli MTCCB 1652 at 30 ug/disc after 48 hrs by disc diffusion method; format: functional; conditions: for zone of inhibition at 30 µg/disc: read-out: IZ; method in brief: as §3
Aspergillus flavus [17] = experiment: Antifungal activity against Aspergillus flavus ITCC 5192 by disc diffusion method; format: functional; method in brief: as §4

| Compound | MIC (Pseudomonas aeruginosa [1]) [µg/mL] | Activity (Aspergillus niger [2]) | zone of inhibition at 30 µg/disc [3] [mm] | Activity (Aspergillus niger [4]) | MIC [5] [µg/mL] | zone of inhibition at 30 µg/disc (Pseudomonas aeruginosa [6]) [mm] | MIC (Escherichia coli [7]) [µg/mL] | zone of inhibition at 30 µg/disc (Staphylococcus aureus [9]) [mm] | Activity (Aspergillus niger [11]) | MIC (Staphylococcus aureus [13]) [µg/mL] | zone of inhibition at 30 µg/disc (Escherichia coli [16]) [mm] | MIC (Aspergillus flavus [8]) [µg/mL] | MIC (Aspergillus flavus [10]) [µg/mL] | MIC (Aspergillus fumigatus [14]) [µg/mL] | MIC (Aspergillus fumigatus [15]) [µg/mL] | also measured |
| --- | --- | --- | --- | --- | --- | --- | --- | --- | --- | --- | --- | --- | --- | --- | --- | --- |
| N#CCCN1CCN(CCO)CC1 | 39.1 (≈ 213 µM) | inactive | 11 | inactive | 310 (≈ 1690 µM) | 15 | 39.1 (≈ 213 µM) | 18 | inactive | 19.5 (≈ 106 µM) | 15 | – | – | – | – | Activity (HeLa): 60%; Activity (Aspergillus flavus [8]): inactive; Activity (Aspergillus flavus [10]): inactive; Activity (Aspergillus fumigatus [12]): inactive; Activity (Aspergillus fumigatus [14]): inactive; Activity (Aspergillus fumigatus [15]): inactive; Activity (Aspergillus flavus [17]): inactive |
| N#CCN1CCN(Cc2ccccc2)CC1 | 156 (≈ 726 µM) | inactive | 10 | inactive | 310 (≈ 1440 µM) | 13 | 625 (≈ 2900 µM) | 18 | inactive | 19.5 (≈ 90.6 µM) | 9 | – | – | – | – | Activity (Aspergillus flavus [8]): inactive; Activity (Aspergillus flavus [10]): inactive; Activity (Aspergillus fumigatus [14]): inactive; Activity (Aspergillus flavus [17]): inactive |
| N#CCCN1CCNCC1 | – | – | – | – | – | – | – | – | – | – | – | – | – | – | – | Activity (Pseudomonas aeruginosa [1]): inactive; Activity [3]: inactive; Activity [5]: inactive; Activity (Pseudomonas aeruginosa [6]): inactive; Activity (Staphylococcus aureus [9]): inactive; Activity (Staphylococcus aureus [13]): inactive |
| N#CCCN1CCN(CCC#N)CC1 | 156 (≈ 813 µM) | inactive | 9 | inactive | 625 (≈ 3250 µM) | 11 | 625 (≈ 3250 µM) | 11 | inactive | 310 (≈ 1610 µM) | 10 | – | – | – | – | Activity (Aspergillus flavus [8]): inactive; Activity (Aspergillus flavus [10]): inactive; Activity (Aspergillus fumigatus [12]): inactive; Activity (Aspergillus fumigatus [14]): inactive; Activity (Aspergillus flavus [17]): inactive |
| N#CCCN1CCN(Cc2ccccc2)CC1 | – | – | – | – | – | – | – | – | – | – | – | – | – | – | – | Activity (Pseudomonas aeruginosa [1]): inactive; Activity [3]: inactive; Activity [5]: inactive; Activity (Pseudomonas aeruginosa [6]): inactive; Activity (Staphylococcus aureus [9]): inactive; Activity (Staphylococcus aureus [13]): inactive |
| N#CCN1CCN(c2ccccc2)CC1 | 156 (≈ 777 µM) | – | 12 | – | 156 (≈ 777 µM) | 13 | 310 (≈ 1540 µM) | 10 | – | 310 (≈ 1540 µM) | 9 | 500 (≈ 2480 µM) | 500 (≈ 2480 µM) | 500 (≈ 2480 µM) | 250 (≈ 1240 µM) | MIC (Aspergillus niger [2]): 250 µg/mL (≈ 1240 µM); MIC (Aspergillus niger [4]): 500 µg/mL (≈ 2480 µM); Activity (HeLa): >95% |
| GENTAMICIN | 19.5 | – | – | – | 19.5 | – | 19.5 | – | – | 9.8 | – | – | – | – | – | inhibition zone (IZ) [3]: 18 mm; inhibition zone (IZ) (Pseudomonas aeruginosa [6]): 19 mm; inhibition zone (IZ) (Staphylococcus aureus [9]): 20 mm; inhibition zone (IZ) (Escherichia coli [16]): 18 mm |
| COc1ccccc1N1CCN(CC#N)CC1 | 625 (≈ 2700 µM) | – | 8 | – | 625 (≈ 2700 µM) | 8 | 310 (≈ 1340 µM) | 9 | – | 625 (≈ 2700 µM) | 10 | – | – | – | – | – |
| C[C@@H]1[C@H](O)[C@@H](C)/C=C/C=C/C=C/C=C/C=C/C=C/C=C/[C@H](O[C@@H]2O[C@H](C)[C@@H](O)[C@H](N)[C@@H]2O)C[C@@H]2O[C@](O)(C[C@@H](O)C[C@@H](O)[C@H](O)CC[C@@H](O)C[C@@H](O)CC(=O)O[C@H]1C)C[C@H](O)[C@H]2C(=O)O [AMPHOTERICIN B] | – | – | – | – | – | – | – | – | – | – | – | 5 (≈ 5.41 µM) | 5 (≈ 5.41 µM) | 5 (≈ 5.41 µM) | 5 (≈ 5.41 µM) | MIC (Aspergillus niger [2]): 5 µg/mL (≈ 5.41 µM); MIC (Aspergillus niger [4]): 5 µg/mL (≈ 5.41 µM); MIC (Aspergillus niger [11]): 2.5 µg/disc; MIC (Aspergillus fumigatus [12]): 2.5 µg/disc; MIC (Aspergillus flavus [17]): 2.5 µg/disc |
| CN1CCN(CC#N)CC1 | 625 (≈ 4490 µM) | – | 8 | – | 625 (≈ 4490 µM) | 9 | 310 (≈ 2230 µM) | 12 | – | 310 (≈ 2230 µM) | 12 | 500 (≈ 3590 µM) | 250 (≈ 1800 µM) | 500 (≈ 3590 µM) | 500 (≈ 3590 µM) | MIC (Aspergillus niger [2]): 250 µg/mL (≈ 1800 µM); MIC (Aspergillus niger [4]): 500 µg/mL (≈ 3590 µM); MIC (Aspergillus niger [11]): 93.7 µg/disc; MIC (Aspergillus flavus [17]): 93.8 µg/disc |
| N#CCCN1CCN(c2ccccc2)CC1 | 625 (≈ 2900 µM) | – | 12 | – | 156 (≈ 726 µM) | 9 | 156 (≈ 726 µM) | 13 | – | 156 (≈ 726 µM) | 12 | 500 (≈ 2320 µM) | 250 (≈ 1160 µM) | 250 (≈ 1160 µM) | 250 (≈ 1160 µM) | MIC (Aspergillus niger [2]): 250 µg/mL (≈ 1160 µM); MIC (Aspergillus niger [4]): 500 µg/mL (≈ 2320 µM); Activity (HeLa): 60% |
| N#CCN1CCN(c2ccccc2[N+](=O)[O-])CC1 | – | – | – | – | – | – | – | – | – | – | – | – | – | – | – | Activity (Pseudomonas aeruginosa [1]): inactive; Activity [3]: inactive; Activity [5]: inactive; Activity (Pseudomonas aeruginosa [6]): inactive; Activity (HeLa): 60%; Activity (Staphylococcus aureus [9]): inactive; Activity (Staphylococcus aureus [13]): inactive |
| CN1CCN(CCC#N)CC1 | 19.5 (≈ 127 µM) | inactive | 11 | inactive | 156 (≈ 1020 µM) | 19 | 39.1 (≈ 255 µM) | 10 | inactive | 310 (≈ 2030 µM) | 18 | – | – | – | – | Activity (Aspergillus flavus [8]): inactive; Activity (Aspergillus flavus [10]): inactive; Activity (Aspergillus fumigatus [12]): inactive; Activity (Aspergillus fumigatus [14]): inactive; Activity (Aspergillus fumigatus [15]): inactive; Activity (Aspergillus flavus [17]): inactive |
| COc1ccccc1N1CCN(CCC#N)CC1 | 625 (≈ 2550 µM) | inactive | 9 | inactive | 625 (≈ 2550 µM) | 9 | 156 (≈ 637 µM) | 12 | inactive | 156 (≈ 637 µM) | 11 | 1000 (≈ 4080 µM) | 500 (≈ 2040 µM) | 500 (≈ 2040 µM) | 500 (≈ 2040 µM) | – |

Source: ChEMBL document CHEMBL1143797, “Synthesis, characterization and in vitro biological studies of novel cyano derivatives of N-alkyl and N-aryl piperazine” (2007)
